Results from paper PMC7184160 (EBioMedicine, 2020).
Like-named read-outs stand apart in the source and are kept apart here.

How the values were obtained:
metastatic RCC [1] = details: phase II, advanced RCC after one previous antiangiogenic therapy; cited from earlier work
metastatic RCC [2] = details: range over the agents, cited from earlier work
[3] = cited from earlier work
[4] = plasma pharmacokinetics of vorolanib, X-297 and everolimus; format: in vivo; details: human, oral, t1/2z (half-life), range over cohorts, first single dose, vorolanib 100–200 mg in combination with everolimus 5 mg
[5] = test system: VEGFR2 (KDR), PDGFR, Flt3 and c-Kit; details: range over VEGFR2 (KDR), ref unpublished data; cited from earlier work
[6] = phase 1 safety and tolerability of vorolanib plus everolimus; format: in vivo, human; details: in the combination, 22 patients
Method in brief: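 Open-label, single-centre 3+3 escalation in Chinese patients with advanced ccRCC after failed standard therapy. Oral test compound at 100, 150 or 200 mg daily, given 4 h after partner drug at a fixed 5 mg daily, in 28-day cycles. AEs graded by CTCAE v4.03. Allowed changes: stepwise reduction 200→150→100 mg/day, partner drug 5 mg every other day, and interruption up to 4 weeks.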

[7] = cited from earlier work; remark: listed apart in the source
[8] = cited from earlier work; remark: listed apart in the source
[9] = cited from earlier work; remark: listed apart in the source
[10] = established second-line monotherapies, Discussion
[11] = second-line options for metastatic RCC
[12] = monotherapy 50–800 mg once daily

Molecule: COc1cc2nccc(Oc3ccc(NC(=O)NC4CC4)c(Cl)c3)c2cc1C(N)=O [lenvatinib]
- median PFS (metastatic RCC [1]): 7.4 months

Molecule: nivolumab
- median PFS (metastatic RCC [2]; [10]): 4.4–8.3 months
- median PFS (metastatic RCC [2]; [11]): 3.8–7.4 months

Molecule: Cc1[nH]c(/C=C2\C(=O)Nc3ccc(F)cc32)c(C)c1C(=O)N[C@H]1CCN(C(=O)N(C)C)C1 [vorolanib, Vorolanib]
- grade 4 AEs or deaths related to vorolanib [3, 12]: no grade 4 AEs or deaths related to vorolanib was reported
- treatment-related grade 3 adverse event proteinuria [3, 12]: 4%
- apparent saturation of absorption (dose) ([3]; monotherapy tablet once daily): 400 to 800 mg
- MTD ([3]; monotherapy tablet, dose range 50–800 mg once daily, solid tumors): not achieved
- maximum tolerated dose (MTD) ([3]; monotherapy, dose range 20 to 400 mg daily): without achieving the most tolerated dose (MTD)
- recommended dose of monotherapy ([3]; once daily, patients with advanced cancer): 400 mg
- half-life [4]: 4.74 to 12.9 h
- IC50 [5]: 130 to 1120 pM
- patients with dose interruption [6]: fourteen
- patients with dose reduction [6]: four
- patients with grade 3 or higher events ([7]; across 100 to 250 mg dose cohort): 7 out of 19
- recommended dose for monotherapy [7]: 200 mg
- MTD ([7]; monotherapy 50–250 mg once daily, Chinese patients): not achieved
- dose-limited toxicity (DLT) ([7]; monotherapy, China): No dose-limited toxicity (DLT) was observed

Molecule: COc1cc2nccc(Oc3ccc(NC(=O)C4(C(=O)Nc5ccc(F)cc5)CC4)cc3)c2cc1OC [cabozantinib]
- median PFS (metastatic RCC [2]; [10]): 4.4–8.3 months
- median PFS (metastatic RCC [2]; [11]): 3.8–7.4 months

Molecule: CNC(=O)c1ccccc1Sc1ccc2c(/C=C/c3ccccn3)n[nH]c2c1 [axitinib]
- median PFS (metastatic RCC [2]; [10]): 4.4–8.3 months
- median PFS (metastatic RCC [2]; [11]): 3.8–7.4 months

Molecule: CO[C@H]1C[C@@H]2CC[C@@H](C)[C@@](O)(O2)C(=O)C(=O)N2CCCC[C@H]2C(=O)O[C@H]([C@H](C)C[C@@H]2CC[C@@H](OCCO)[C@H](OC)C2)CC(=O)[C@H](C)/C=C(\C)[C@@H](O)[C@@H](OC)C(=O)[C@H](C)C[C@H](C)/C=C/C=C/C=C/1C [everolimus]
- median PFS (metastatic RCC [1]): 5.5 months
- patients with grade 3 and 4 events [8]: 50%
- median PFS (metastatic RCC [2]; [10]): 4.4–8.3 months
- median PFS (metastatic RCC [2]; [11]): 3.8–7.4 months
- patients with dose interruption [6]: eight

Molecule: CCN(CC)CCNC(=O)c1c(C)[nH]c(/C=C2\C(=O)Nc3ccc(F)cc32)c1C [sunitinib]
- grade 3/4 AE diarrhea [9]: 5%
- grade 3/4 AE fatigue [9]: 7%
- grade 3/4 AE hand-foot syndrome [9]: 5%
- grade 3/4 AE hypertension [9]: 8%
- grade 3/4 AE increased lipase [9]: 13%
- grade 3/4 AE lymphopenia [9]: 12%
- grade 3/4 AE neutropenia [9]: 11%
- grade 3/4 AE vomiting [9]: 4%
